As usually defined, the inhibition is the drop in the measured response relative to a control, in per cent. High values mean a strong effect, low ones a weak effect. As usually defined, the IC50 is the concentration needed to halve the response being measured.

Where only a bound is given, the exact number is not on record here.

The target of one data set is CYP2D6 (Homo sapiens, UniProt P10635). As to the kind of experiment: Inhibition of human CYP2D6 at 3 uM by HPLC-MS. It counts as ADME.
A short description of data set [1]: Metabolic stability in human liver microsome assessed as compound turnover after 30 mins. It counts as ADME. The note with it: liver microsomes, read-out: Stability. The essentials:
(§1)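 Pooled human or rat liver microsomes (0.25 mg/mL), 37 °C, phosphate buffer pH 7.4, test compound 1 µM; NADPH 1 mM final; quenched at 0 or 30 min with organic solvent; unchanged parent by reversed-phase LC-MS/MS; percent turnover from peak area at 30 versus 0 min.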
(Liver microsomes are a subcellular fraction often used to study metabolism.)

The nature of data set [2]: Metabolic stability in rat liver microsome assessed as compound turnover after 30 mins. The format is ADME. Particulars: liver microsomes, read-out: Stability. The essentials: as §1
The target of a further data set is CYP3A4 (Homo sapiens, UniProt P08684). As to the kind of experiment: Inhibition of human CYP3A4 at 3 uM by HPLC-MS. It counts as ADME.
A further data set has as its target Protein smoothened (Mus musculus, UniProt P56726). Briefly: Inhibition of mouse SMO expressed in NIH-3T3 cells. It counts as cell-based, NIH3T3.

CYP3A4, sequence (P08684 whole entry): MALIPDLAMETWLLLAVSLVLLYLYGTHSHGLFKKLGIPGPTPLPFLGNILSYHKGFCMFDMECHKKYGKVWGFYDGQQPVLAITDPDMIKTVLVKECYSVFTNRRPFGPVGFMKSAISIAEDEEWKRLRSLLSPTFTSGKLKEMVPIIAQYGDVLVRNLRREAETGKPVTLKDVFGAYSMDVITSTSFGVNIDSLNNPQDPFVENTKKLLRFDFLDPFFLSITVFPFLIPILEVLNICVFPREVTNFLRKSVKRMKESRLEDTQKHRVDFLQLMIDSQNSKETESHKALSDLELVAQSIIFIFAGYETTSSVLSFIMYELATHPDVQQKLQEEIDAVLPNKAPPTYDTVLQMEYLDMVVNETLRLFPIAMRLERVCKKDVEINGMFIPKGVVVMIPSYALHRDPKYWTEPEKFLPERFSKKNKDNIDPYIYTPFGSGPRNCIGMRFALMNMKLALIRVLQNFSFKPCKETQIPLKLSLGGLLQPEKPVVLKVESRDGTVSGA
CYP2D6, sequence (P10635 whole entry): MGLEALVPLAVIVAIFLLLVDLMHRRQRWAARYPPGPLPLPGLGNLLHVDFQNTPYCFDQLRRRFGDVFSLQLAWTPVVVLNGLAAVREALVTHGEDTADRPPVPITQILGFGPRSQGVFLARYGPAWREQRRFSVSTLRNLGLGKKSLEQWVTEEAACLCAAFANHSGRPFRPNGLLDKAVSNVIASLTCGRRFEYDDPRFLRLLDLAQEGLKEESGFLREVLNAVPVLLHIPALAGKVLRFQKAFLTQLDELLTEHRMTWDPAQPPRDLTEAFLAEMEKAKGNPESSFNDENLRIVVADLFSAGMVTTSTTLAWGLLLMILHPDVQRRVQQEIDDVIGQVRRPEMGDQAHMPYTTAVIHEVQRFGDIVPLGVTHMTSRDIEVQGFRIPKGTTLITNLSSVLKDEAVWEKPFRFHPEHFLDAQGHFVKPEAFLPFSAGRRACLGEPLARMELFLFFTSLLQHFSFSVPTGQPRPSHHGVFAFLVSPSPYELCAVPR
Protein smoothened, sequence (P56726 whole entry): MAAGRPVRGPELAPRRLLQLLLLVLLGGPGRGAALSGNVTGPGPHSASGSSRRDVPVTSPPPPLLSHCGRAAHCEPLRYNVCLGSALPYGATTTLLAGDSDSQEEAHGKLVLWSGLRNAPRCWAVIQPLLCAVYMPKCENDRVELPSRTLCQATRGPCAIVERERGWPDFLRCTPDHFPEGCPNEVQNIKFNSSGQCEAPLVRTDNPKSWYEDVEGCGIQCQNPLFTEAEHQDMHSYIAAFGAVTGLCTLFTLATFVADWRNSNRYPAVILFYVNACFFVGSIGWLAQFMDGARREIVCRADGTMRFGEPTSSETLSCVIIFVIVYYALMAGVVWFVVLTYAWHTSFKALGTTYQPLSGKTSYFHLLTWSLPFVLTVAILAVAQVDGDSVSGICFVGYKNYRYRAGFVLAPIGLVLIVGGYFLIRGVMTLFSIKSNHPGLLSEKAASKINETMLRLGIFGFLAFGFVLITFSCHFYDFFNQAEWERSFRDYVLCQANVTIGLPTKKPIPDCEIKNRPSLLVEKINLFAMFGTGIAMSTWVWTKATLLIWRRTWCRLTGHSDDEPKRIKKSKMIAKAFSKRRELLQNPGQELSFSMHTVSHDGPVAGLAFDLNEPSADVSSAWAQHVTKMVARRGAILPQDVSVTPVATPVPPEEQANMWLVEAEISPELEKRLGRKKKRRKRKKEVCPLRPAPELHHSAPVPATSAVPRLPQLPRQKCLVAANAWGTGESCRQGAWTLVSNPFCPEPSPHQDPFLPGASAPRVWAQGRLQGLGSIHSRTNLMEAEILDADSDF

With `Cc1ccc(-c2nnc(N3CCN(C(=O)c4ccccc4)C[C@H]3C)c3ccccc23)cc1`, the inhibition at 3 µM against CYP2D6 and on CYP3A4 was less than 10% in each case. The metabolised at 0.5 h in data set [1] is 56%; in data set [2] it was 55%.
As for `COc1cccc(-c2nnc(N3CCN(C(=O)c4ccccc4)CC3)c3ccccc23)c1`, the inhibition at 3 µM is 19% against CYP2D6 and less than 10% against CYP3A4. The metabolised at 0.5 h turned out to be 43% in data set [1] and 33% in data set [2].
For `O=C(c1ccccc1)N1CCN(c2nnc(-c3ccc(F)cc3)c3ccccc23)CC1` the same measures were 29%, less than 10%, 17% and 10%.
For `C[C@H]1CN(c2nnc(-c3ccc(F)cc3)c3ccccc23)CCN1C(=O)c1ccccc1`, in that order: 18%, 20%, 10% and 15%.
For the molecule `O=C(c1ccccc1)N1CCN(c2nnc(-c3ccc(Cl)c(Cl)c3)c3ccccc23)CC1`, the values for the metabolised at 0.5 h in data set [1] and in data set [2] were 31% and 10%, respectively. Moreover, the inhibition at 3 µM on CYP3A4 was less than 10%.
Consider `Cc1ccc(-c2nnc(N3CCN(C(=O)c4ccccc4)[C@@H](C)C3)c3ccccc23)cc1`, for which the inhibition at 3 µM on CYP2D6 came out at 10%; at CYP3A4, 13%. For the same molecule, the metabolised at 0.5 h in data set [1] came to 38%; in data set [2] it was 43%.
Turning to `C[C@H]1CN(C(=O)c2ccccc2)CCN1c1nnc(-c2ccccc2)c2ccccc12`, the metabolised at 0.5 h in data set [1] is less than 10%; in data set [2], 23%.
`C[C@H]1CN(c2nnc(-c3ccccn3)c3ccccc23)CCN1C(=O)c1ccccc1`: the inhibition at 3 µM on CYP2D6 and against CYP3A4 was less than 10% in each case. The metabolised at 0.5 h in data set [1] and in data set [2] was less than 10% each time.
`CC(=O)N1CCN(c2nnc(-c3ccccc3)c3ccccc23)CC1` returned an inhibition at 3 µM on CYP2D6 of 29%. The metabolised at 0.5 h in data set [1] and in data set [2] was 10% throughout.
`Cc1ccc(-c2nnc(N3CCN(C(=O)c4ccccc4)CC3)c3ccccc23)cc1`: the inhibition at 3 µM against CYP2D6 and at CYP3A4 was less than 10% each time. Besides, the metabolised at 0.5 h was found to be 45% in data set [1] and 72% in data set [2].
As for `C[C@@H]1CN(C(=O)c2ccccc2)CCN1c1nnc(-c2ccc(C#N)cc2)c2ccccc12`, the figures for the inhibition at 3 µM at CYP2D6 and at CYP3A4 were less than 10% and 12%, respectively. In addition, the metabolised at 0.5 h in data set [1] and in data set [2] was less than 10% in each case.
In the case of `CC(C)c1ccc(-c2nnc(N3CCN(C(=O)c4ccccc4)C[C@H]3C)c3ccccc23)cc1`, the inhibition at 3 µM on CYP2D6 turned out to be 20%; against CYP3A4, 14%. The results for the metabolised at 0.5 h in data set [1] and in data set [2] were 41% and 73%, respectively.
For `COc1ccc(-c2nnc(N3CCN(C(=O)c4ccccc4)CC3)c3ccccc23)cc1` the same measures were 19%, less than 10%, 27% and 22%.
For `C[C@@H]1CN(C(=O)c2ccccc2)CCN1c1nnc(-c2ccc(CO)cc2)c2ccccc12`, the inhibition at 3 µM was less than 10% on CYP2D6 and 15% against CYP3A4. Besides, the metabolised at 0.5 h in data set [1] came out at 14%; in data set [2], 13%.
For `O=C(c1nccs1)N1CCN(c2nnc(-c3ccccc3)c3ccccc23)CC1`, in that order: 89%, less than 10%, 48% and 25%.
At Protein smoothened, `O=C(c1cccs1)N1CCN(c2nnc(-c3ccccc3)c3ccccc23)CC1` had an IC50 of 22 nM.
In the case of `C[C@H]1CN(c2nnc(-c3cccnc3)c3ccccc23)CCN1C(=O)c1ccccc1`, the inhibition at 3 µM at CYP2D6 was less than 10%; on CYP3A4 it was 12%. The metabolised at 0.5 h in data set [1] stood at 10%; in data set [2] it was 12%.
As for `O=C(c1ccco1)N1CCN(c2nnc(-c3ccccc3)c3ccccc23)CC1`, the inhibition at 3 µM is 48% at CYP2D6 and less than 10% against CYP3A4. Moreover, the values for the metabolised at 0.5 h in data set [1] and in data set [2] were 43% and 32%, respectively.
In the case of `C[C@@H]1CN(C(=O)c2ccccc2)CCN1c1nnc(-c2ccccc2)c2ccccc12`, the values for the inhibition at 3 µM on CYP2D6 and at CYP3A4 were 47% and less than 10%, respectively. Further, the metabolised at 0.5 h turned out to be 44% in data set [1] and 39% in data set [2].
For `Cc1ccccc1-c1nnc(N2CCN(C(=O)c3ccccc3)CC2)c2ccccc12` the same measures were 24%, less than 10%, 90% and 40%.
For `C[C@@H]1CN(C(=O)c2ccccc2)CCN1c1nnc(-c2ccc(N(C)C)cc2)c2ccccc12` the same measures were 26%, 90%, 59% and 82%.
For `C[C@H]1CN(c2nnc(-c3ccc(C(F)(F)F)cc3)c3ccccc23)CCN1C(=O)c1ccccc1` the same measures were less than 10%, 49%, less than 10% and less than 10%.
In the case of `C[C@@H]1CN(c2nnc(-c3ccccc3)c3ccccc23)CCN1C(=O)c1ccccc1`, the inhibition at 3 µM against CYP2D6 and against CYP3A4 was less than 10% in each case. For the same molecule, the metabolised at 0.5 h in data set [1] was found to be 17%; in data set [2], 21%.
Take `O=C(c1ccccc1)N1CCN(c2nnc(-c3ccccc3)c3ccccc23)CC1`: the inhibition at 3 µM is 11% against CYP2D6 and less than 10% against CYP3A4. In addition, the metabolised at 0.5 h is 19% in data set [1] and 12% in data set [2].
For `C[C@H]1CN(c2nnc(-c3ccncc3)c3ccccc23)CCN1C(=O)c1ccccc1`, in that order: 52%, 58%, 10% and 25%.
For `N#Cc1cccc(-c2nnc(N3CCN(C(=O)c4ccccc4)CC3)c3ccccc23)c1` the same measures were 18%, less than 10%, 10% and 10%.
For `C[C@H]1CN(c2nnc(-c3ncco3)c3ccccc23)CCN1C(=O)c1ccccc1`, in that order: 27%, less than 10%, 10% and 23%.
As for `C[C@@H]1CN(C(=O)c2ccccc2)CCN1c1nnc(-c2ccc(Cl)cc2)c2ccccc12`, the inhibition at 3 µM on CYP2D6 was 60%; on CYP3A4, less than 10%. Also, the metabolised at 0.5 h in data set [1] came to 38%; in data set [2] it was 12%.
As for `O=C(c1ccccc1)N1CCN(c2nnc(-c3ccc(Cl)cc3)c3ccccc23)CC1`, the values for the inhibition at 3 µM against CYP2D6 and against CYP3A4 were 24% and 16%, respectively. For the same molecule, the metabolised at 0.5 h in data set [1] stood at 20%; in data set [2], 10%.
As for `O=C(c1ccccc1)N1CCN(c2nnc(-c3ccccc3Cl)c3ccccc23)CC1`, the inhibition at 3 µM against CYP2D6 and at CYP3A4 was less than 10% throughout. In addition, the values for the metabolised at 0.5 h in data set [1] and in data set [2] were 62% and 15%, respectively.
As to `C[C@@H]1CN(C(=O)c2ccccc2)CCN1c1nnc(-c2ccc(C(C)(C)C)cc2)c2ccccc12`, the inhibition at 3 µM against CYP2D6 was found to be 10%; at CYP3A4 it was 25%. The metabolised at 0.5 h was 89% in data set [1] and 94% in data set [2].
As for `C[C@H]1CN(c2nnc(N3CC=CC=N3)c3ccccc23)CCN1C(=O)c1ccccc1`, the values for the inhibition at 3 µM at CYP2D6 and at CYP3A4 were 15% and less than 10%, respectively. Further, the metabolised at 0.5 h in data set [1] and in data set [2] was less than 10% each time.
In the case of `C[C@@H]1CN(C(=O)c2ccccc2)CCN1c1nnc(-c2ccc(C3CC3)cc2)c2ccccc12`, the inhibition at 3 µM at CYP2D6 was less than 10%; at CYP3A4, 31%. For the same molecule, the metabolised at 0.5 h was 34% in data set [1] and 21% in data set [2].
For `C[C@H]1CN(c2nnc(-c3ccc(Cl)cc3)c3ccccc23)CCN1C(=O)c1ccccc1` the same measures were 43%, 40%, less than 10% and less than 10%.
For `C[C@H]1CN(c2nnc(-c3ccccc3)c3ccccc23)CCN1C(=O)c1ccccc1`, in that order: 11%, less than 10%, less than 10% and 21%.

The values are drawn from ChEMBL document CHEMBL1158625, “Design of 1-piperazinyl-4-arylphthalazines as potent Smoothened antagonists” (Bioorg Med Chem Lett, 2010).
